Measured values from ChEMBL document CHEMBL3259628, “Discovery of novel 2-((pyridin-3-yloxy)methyl)piperazines as α7 nicotinic acetylcholine receptor modulators for the treatment of inflammatory disorders” (J Med Chem, 2014).
Calls of active or inactive are those of the source. No cut-off for these calls is given here.

Experiments:
CYP2D6 = CYP2D6 (Homo sapiens, UniProt P10635); experiment: Inhibition of CYP2D6 (unknown origin) at 10 uM; type: ADME
Summary of the method: (§1)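 Each of five Cyp isoforms assayed with single probe substrates rather than a substrate cocktail. Run in duplicate at Cerep. IC50 lines come from a 5-concentration titration curve.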

hERG (KCNH2) = hERG (KCNH2) (Homo sapiens, UniProt Q12809); experiment: Inhibition of human ERG at 1 uM by whole-cell voltage clamp assay
Sequence of hERG (KCNH2) (Q12809 whole entry): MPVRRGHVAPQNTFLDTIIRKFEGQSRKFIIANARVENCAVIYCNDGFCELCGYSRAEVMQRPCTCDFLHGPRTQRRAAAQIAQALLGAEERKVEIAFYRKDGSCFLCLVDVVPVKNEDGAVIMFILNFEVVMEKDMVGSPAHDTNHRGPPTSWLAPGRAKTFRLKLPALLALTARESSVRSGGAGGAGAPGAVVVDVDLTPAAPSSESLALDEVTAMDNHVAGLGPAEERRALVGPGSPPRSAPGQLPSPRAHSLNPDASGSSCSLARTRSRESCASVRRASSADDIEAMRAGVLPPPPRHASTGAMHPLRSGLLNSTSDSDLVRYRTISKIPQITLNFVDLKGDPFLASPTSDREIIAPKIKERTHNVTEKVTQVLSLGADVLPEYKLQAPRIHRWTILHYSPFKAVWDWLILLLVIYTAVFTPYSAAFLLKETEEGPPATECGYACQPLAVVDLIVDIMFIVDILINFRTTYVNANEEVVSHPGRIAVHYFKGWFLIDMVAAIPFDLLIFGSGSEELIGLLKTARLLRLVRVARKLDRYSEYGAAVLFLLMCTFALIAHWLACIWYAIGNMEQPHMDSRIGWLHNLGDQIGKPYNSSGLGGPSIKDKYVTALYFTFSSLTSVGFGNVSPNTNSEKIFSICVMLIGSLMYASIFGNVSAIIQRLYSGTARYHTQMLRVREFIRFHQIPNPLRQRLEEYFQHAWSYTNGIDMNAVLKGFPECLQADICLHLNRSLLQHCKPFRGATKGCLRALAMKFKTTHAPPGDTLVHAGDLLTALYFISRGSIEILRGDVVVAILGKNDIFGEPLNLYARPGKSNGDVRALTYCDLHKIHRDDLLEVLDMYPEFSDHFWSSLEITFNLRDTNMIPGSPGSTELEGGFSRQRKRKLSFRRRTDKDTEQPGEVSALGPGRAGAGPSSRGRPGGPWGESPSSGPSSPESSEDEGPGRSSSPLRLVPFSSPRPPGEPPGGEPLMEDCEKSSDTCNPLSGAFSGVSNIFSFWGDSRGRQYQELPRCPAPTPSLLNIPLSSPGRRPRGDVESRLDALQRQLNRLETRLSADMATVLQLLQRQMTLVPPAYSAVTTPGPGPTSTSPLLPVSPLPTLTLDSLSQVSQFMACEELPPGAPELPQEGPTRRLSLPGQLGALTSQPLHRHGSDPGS

[1] = target: T1, 5-hydroxytryptamine receptor 3A (Homo sapiens) (UniProt P46098); experiment: Inhibition of 5-HT3 receptor (unknown origin) at 10 uM
T1 sequence (whole entry): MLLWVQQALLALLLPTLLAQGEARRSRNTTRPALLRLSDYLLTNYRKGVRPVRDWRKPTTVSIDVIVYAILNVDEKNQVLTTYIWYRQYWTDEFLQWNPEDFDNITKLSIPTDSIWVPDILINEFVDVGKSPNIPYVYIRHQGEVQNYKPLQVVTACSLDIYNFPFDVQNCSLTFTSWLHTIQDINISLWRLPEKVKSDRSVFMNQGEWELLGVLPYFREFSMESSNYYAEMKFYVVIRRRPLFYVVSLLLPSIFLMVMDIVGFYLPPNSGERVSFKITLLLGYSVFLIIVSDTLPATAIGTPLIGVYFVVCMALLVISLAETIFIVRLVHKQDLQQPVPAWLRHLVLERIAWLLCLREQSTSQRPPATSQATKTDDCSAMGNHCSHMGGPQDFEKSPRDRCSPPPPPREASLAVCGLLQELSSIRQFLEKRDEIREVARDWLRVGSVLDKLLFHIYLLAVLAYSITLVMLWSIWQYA
Summary of the method: (§2)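 Receptor, ion channel and transporter binding panel run at Cerep in duplicate. Percent inhibition measured at 10 μM compound.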

[2] = target: T2, Neuronal acetylcholine receptor; alpha4/beta2 (Homo sapiens, UniProt P17787+P43681); experiment: Inhibition of human alpha4beta2 nAChR at 10 uM by binding assay
CYP2C9 = CYP2C9 (Homo sapiens, UniProt P11712); experiment: Inhibition of CYP2C9 (unknown origin) at 10 uM; type: ADME; summary of the method: as §1
Sequence of CYP2C9 (P11712 whole entry): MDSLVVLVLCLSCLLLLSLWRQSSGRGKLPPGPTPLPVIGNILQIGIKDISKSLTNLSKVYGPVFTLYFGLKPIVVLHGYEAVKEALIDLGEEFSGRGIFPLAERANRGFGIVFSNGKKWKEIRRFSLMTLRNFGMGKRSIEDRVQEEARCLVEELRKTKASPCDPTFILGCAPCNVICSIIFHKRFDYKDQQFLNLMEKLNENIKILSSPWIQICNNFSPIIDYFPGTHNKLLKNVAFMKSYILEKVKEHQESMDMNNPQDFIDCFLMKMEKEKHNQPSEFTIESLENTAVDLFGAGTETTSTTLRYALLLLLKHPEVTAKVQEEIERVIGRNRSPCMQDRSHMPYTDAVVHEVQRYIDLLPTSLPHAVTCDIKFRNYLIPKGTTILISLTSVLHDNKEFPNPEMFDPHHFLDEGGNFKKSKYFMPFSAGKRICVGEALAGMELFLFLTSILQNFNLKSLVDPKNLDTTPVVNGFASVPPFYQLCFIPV

CYP2C19 = CYP2C19 (Homo sapiens, UniProt P33261); experiment: Inhibition of CYP2C19 (unknown origin) at 10 uM; type: ADME; summary of the method: as §1
Sequence of CYP2C19 (P33261 whole entry): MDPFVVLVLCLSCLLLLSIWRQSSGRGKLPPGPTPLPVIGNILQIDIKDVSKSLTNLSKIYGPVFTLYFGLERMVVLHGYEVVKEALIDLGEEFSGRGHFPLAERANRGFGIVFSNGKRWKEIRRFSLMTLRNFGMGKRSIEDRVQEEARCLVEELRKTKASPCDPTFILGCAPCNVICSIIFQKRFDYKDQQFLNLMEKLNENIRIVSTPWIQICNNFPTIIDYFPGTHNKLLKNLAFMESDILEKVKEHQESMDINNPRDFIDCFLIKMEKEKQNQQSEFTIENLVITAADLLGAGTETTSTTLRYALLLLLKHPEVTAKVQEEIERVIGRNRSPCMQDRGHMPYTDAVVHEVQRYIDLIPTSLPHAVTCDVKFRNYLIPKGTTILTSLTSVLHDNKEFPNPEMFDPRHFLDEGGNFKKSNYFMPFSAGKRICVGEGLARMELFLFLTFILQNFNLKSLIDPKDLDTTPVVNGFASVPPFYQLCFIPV

CYP1A2 = target: T3, CYP1A2 (Homo sapiens, UniProt P05177); experiment: Inhibition of CYP1A2 (unknown origin) at 10 uM; type: ADME; summary of the method: as §1
T3 sequence (P05177 whole entry): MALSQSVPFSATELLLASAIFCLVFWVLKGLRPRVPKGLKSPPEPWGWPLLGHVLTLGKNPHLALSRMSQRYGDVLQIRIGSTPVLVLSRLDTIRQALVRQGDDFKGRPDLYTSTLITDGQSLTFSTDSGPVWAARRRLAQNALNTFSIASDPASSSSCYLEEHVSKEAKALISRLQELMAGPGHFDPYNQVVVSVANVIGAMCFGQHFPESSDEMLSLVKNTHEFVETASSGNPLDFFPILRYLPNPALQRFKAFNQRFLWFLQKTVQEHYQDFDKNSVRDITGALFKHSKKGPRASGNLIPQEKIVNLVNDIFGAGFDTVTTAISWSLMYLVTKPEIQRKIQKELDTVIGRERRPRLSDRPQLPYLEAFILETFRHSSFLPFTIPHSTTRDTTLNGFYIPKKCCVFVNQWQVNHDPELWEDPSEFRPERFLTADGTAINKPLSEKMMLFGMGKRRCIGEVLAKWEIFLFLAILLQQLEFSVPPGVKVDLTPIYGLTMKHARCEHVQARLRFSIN

[3] = target: Acetylcholine receptor; alpha1/beta1/delta/gamma (Homo sapiens) (UniProt P02708+P07510+P11230+Q07001); experiment: Inhibition of alpha1beta1gammadelta nAChR (unknown origin) at 10 uM; type: protein-complex assay; summary of the method: as §2
CYP3A4 = CYP3A4 (Homo sapiens, UniProt P08684); experiment: Inhibition of CYP3A4 (unknown origin) at 10 uM; type: ADME; summary of the method: as §1
Sequence of CYP3A4 (P08684 whole entry): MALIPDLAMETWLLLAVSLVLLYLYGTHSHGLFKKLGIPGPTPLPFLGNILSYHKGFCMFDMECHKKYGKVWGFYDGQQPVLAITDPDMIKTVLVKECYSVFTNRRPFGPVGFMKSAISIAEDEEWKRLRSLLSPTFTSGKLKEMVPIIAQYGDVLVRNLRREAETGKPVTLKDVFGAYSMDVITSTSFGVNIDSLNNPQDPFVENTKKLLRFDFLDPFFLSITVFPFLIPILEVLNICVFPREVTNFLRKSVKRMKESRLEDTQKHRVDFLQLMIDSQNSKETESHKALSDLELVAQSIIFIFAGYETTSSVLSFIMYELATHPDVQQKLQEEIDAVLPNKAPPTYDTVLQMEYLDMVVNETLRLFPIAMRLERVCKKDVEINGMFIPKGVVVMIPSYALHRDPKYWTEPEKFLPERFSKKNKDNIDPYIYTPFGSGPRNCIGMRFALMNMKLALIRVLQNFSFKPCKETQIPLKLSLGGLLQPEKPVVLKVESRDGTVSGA

[4] = target: Neuronal acetylcholine receptor subunit alpha-7 (Rattus norvegicus, UniProt Q05941); experiment: Inhibition of biotinylated alpha-bungarotoxin binding to alpha7 nAChR in rat PC12 cells by FACS analysis; type: cell-based, PC-12
Sequence of Neuronal acetylcholine receptor subunit alpha-7 (Rattus norvegicus, UniProt Q05941) (Q05941 whole entry): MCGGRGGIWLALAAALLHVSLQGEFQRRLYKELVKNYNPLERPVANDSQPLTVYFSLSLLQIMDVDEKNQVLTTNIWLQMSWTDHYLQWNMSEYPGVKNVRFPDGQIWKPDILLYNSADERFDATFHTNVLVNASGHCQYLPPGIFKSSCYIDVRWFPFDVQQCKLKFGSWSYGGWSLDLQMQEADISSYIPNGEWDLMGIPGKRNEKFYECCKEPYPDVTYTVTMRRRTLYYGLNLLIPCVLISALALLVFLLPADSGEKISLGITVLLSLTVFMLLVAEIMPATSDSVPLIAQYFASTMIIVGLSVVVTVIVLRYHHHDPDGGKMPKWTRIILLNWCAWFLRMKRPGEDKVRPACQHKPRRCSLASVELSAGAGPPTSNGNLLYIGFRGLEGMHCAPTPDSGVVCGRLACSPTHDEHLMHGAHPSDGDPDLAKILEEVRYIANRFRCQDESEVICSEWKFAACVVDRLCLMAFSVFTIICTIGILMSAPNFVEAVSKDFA
Summary of the method: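 Rat PC12 cells in binding buffer (PBS, 1.0% FBS, 0.02% sodium azide), 0.1% DMSO; biotinylated α-bungarotoxin 10 nM final, 1 h at room temperature; nonspecific binding defined with 1.5 μM unlabeled toxin. After washing, phycoerythrin-streptavidin 1.0 μg/mL final, 15 min in the dark; read by FACS. Screened at 10 and 1 μM, then eight-point 3-fold dilution IC50; mean of two or more experiments.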

Mus musculus [5] = experiment: (§3) Antiinflammatory activity against ovalbumin-induced allergic lung inflammation BALB/c mouse model assessed as reduction in neutrophils in brochoalveolar lavage fluid at 10 mg/kg, po bid administered on day 29 to 31 post ovalbumin challenge measured 8 hrs post last challenge relative to vehicle-treated control; type: functional, organism-based; set-up: dose 10 mg/kg; settings: Bronchoalveolar lavage
Summary of the method: (§4)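 Balb/c mice sensitized with ovalbumin by IP injection on days 1 and 14, then challenged intranasally with 100 μg ovalbumin on days 29, 30 and 31. Compound in saline given orally starting 30 min before each challenge; groups of six mice. Sham groups were saline-sensitized and allergen-challenged. BAL taken 8 h after the last challenge, with differential cell counts on slides.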

Mus musculus [6] = experiment: as §3, with “eosinophils” for “neutrophils”; type: functional, organism-based; set-up: dose 10 mg/kg; summary of the method: as §4
Mus musculus [7] = experiment: as §3, with “total blood cells” for “neutrophils”; type: functional, organism-based; set-up: dose 10 mg/kg; summary of the method: as §4
Mus musculus [8] = experiment: as §3, with “eosinophils” for “neutrophils”, “5” for “10”, “qd” for “bid”; type: functional, organism-based; set-up: dose 5 mg/kg; summary of the method: as §4
Mus musculus [9] = experiment: as §3, with “5” for “10”, “qd” for “bid”; type: functional; settings: Bronchoalveolar lavage; summary of the method: as §4
[10] = Half life in mouse at 1 mg/kg, iv; type: ADME, organism-based; set-up: dose 1 mg/kg, route intravenous; settings: in vivo
[11] = target: T4, Neuronal acetylcholine receptor subunit alpha-7 (Homo sapiens, UniProt P36544); settings: 300 uM
T4 sequence (P36544 whole entry): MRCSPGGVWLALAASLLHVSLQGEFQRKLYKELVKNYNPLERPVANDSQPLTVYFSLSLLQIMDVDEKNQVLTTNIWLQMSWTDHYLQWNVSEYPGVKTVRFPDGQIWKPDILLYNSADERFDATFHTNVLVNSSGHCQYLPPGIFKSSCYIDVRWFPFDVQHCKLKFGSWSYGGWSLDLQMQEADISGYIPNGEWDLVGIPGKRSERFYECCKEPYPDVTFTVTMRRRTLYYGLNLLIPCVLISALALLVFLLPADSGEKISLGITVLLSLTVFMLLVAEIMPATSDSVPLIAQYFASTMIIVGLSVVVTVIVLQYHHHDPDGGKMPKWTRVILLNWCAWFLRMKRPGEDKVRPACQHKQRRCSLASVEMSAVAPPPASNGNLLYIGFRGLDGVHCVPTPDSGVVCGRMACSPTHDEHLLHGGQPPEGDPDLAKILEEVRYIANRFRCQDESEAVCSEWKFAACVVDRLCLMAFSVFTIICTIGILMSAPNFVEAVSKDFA

[12] = Half life in mouse at 5 mg/kg, po; type: ADME, organism-based; set-up: dose 5 mg/kg, route oral; settings: in vivo
Mus musculus [13] = experiment: as §3, with “total blood cells” for “neutrophils”, “1” for “10”, “qd” for “bid”; type: functional; summary of the method: as §4
[14] = target: T4, Neuronal acetylcholine receptor subunit alpha-7; experiment: Agonist activity at human alpha7 nAChR expressed in Xenopus oocytes by voltage clamp method; type: cell-based
[15] = Cmax in mouse at 5 mg/kg, po; type: ADME, organism-based; set-up: dose 5 mg/kg, route oral; settings: in vivo
[16] = target: T2, Neuronal acetylcholine receptor; alpha4/beta2; experiment: Inhibition of human alpha4beta2 nAChR by binding assay
[17] = target: T2, Neuronal acetylcholine receptor; alpha4/beta2; experiment: Agonist activity at human alpha4beta2 nAChR expressed in Xenopus oocytes by voltage clamp method; type: cell-based
Mus musculus [18] = experiment: as §3, with “1” for “10”, “qd” for “bid”; type: functional; settings: Bronchoalveolar lavage; summary of the method: as §4
Mus musculus [19] = experiment: as §3, with “total blood cells” for “neutrophils”, “5” for “10”, “qd” for “bid”; type: functional; summary of the method: as §4
[20] = Oral bioavailability in mouse at 5 mg/kg; type: ADME, organism-based; settings: in vivo
[21] = target: Adenosine receptor A2a (Homo sapiens) (UniProt P29274); experiment: Inhibition of adenosine A2a receptor (unknown origin) at 10 uM; summary of the method: as §2
Sequence of Adenosine receptor A2a (Homo sapiens) (P29274 whole entry): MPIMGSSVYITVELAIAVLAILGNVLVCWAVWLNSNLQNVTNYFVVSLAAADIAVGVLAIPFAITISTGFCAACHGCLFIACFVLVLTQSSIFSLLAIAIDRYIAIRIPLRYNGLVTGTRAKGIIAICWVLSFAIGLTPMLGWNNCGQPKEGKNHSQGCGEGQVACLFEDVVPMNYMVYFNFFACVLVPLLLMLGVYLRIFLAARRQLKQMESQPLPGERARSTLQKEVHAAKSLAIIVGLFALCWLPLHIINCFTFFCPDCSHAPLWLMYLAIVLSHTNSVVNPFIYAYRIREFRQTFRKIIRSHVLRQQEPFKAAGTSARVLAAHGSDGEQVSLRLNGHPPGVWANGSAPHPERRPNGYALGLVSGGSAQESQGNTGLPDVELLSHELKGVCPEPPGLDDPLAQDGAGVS

Mus musculus [22] = experiment: as §3, with “eosinophils” for “neutrophils”, “1” for “10”, “qd” for “bid”; type: functional; summary of the method: as §4
[23] = Clearance in mouse at 1 mg/kg, iv; type: ADME, organism-based; set-up: dose 1 mg/kg, route intravenous; settings: in vivo
[24] = target: T2, Neuronal acetylcholine receptor; alpha4/beta2; experiment: Agonist activity at alpha4beta2 nAChR (unknown origin)
Mus musculus [25] = experiment: as §3, with “eosinophils” for “neutrophils”, “1” for “10”; type: functional; summary of the method: as §4
Mus musculus [26] = experiment: as §3, with “1” for “10”; type: functional; settings: Bronchoalveolar lavage; summary of the method: as §4

Sequence of CYP2D6 (P10635 whole entry, canonical isoform): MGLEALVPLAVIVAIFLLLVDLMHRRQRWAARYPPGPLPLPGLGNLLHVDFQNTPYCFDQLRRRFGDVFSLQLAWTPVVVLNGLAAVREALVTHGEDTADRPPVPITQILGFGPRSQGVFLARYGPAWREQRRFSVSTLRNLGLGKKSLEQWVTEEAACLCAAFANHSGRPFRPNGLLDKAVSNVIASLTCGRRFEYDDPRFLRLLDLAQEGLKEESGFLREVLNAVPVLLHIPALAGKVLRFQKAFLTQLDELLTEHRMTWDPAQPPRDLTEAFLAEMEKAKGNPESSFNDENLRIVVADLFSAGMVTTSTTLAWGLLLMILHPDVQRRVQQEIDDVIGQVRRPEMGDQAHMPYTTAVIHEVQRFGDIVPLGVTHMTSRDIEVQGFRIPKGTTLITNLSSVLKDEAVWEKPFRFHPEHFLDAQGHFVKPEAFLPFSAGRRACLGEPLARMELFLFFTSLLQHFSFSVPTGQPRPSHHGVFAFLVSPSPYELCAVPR

| Compound | inhibition at 10 µM (CYP2D6) | inhibition at 1 µM (hERG (KCNH2)) | inhibition [1] | inhibition [2] | inhibition at 10 µM (CYP2C9) | inhibition at 10 µM (CYP2C19) | inhibition at 10 µM (CYP1A2) | inhibition [3] | inhibition at 10 µM (CYP3A4) | IC50 [4] | further results |
| --- | --- | --- | --- | --- | --- | --- | --- | --- | --- | --- | --- |
| c1cncc(OCC2CNCCN2c2nc3ccccc3o2)c1 (racemic) | 87% | 22% | 95% | 89% | 20% | 24% | 36% | -2% | 17% | 106 nM | – |
| Cc1cc(NC(=O)N2CCNCC2COc2cccnc2)ccc1Br (racemic) | 85% | 27% | 80% | 15% | 21% | 51% | 48% | 23% | 80% | 14 nM | – |
| COc1ccc(OC(=O)N2CCNCC2COc2cccnc2)cc1 (racemic) | – | – | 39% | 90% | – | – | – | 2% | – | 11 nM | – |
| COc1ccc(NC(=O)N2CCNCC2COc2cccnc2)cc1 (racemic) | 0% | 15% | 23% | 33% | 14% | 17% | 11% | -8% | 7% | 60 nM | inhibition (Mus musculus [5]): Active; inhibition (Mus musculus [6]): Active; inhibition (Mus musculus [7]): Active |
| Cl.c1cncc(OC[C@H]2CNCCN2c2nc3ncccc3o2)c1 | 1% | – | 43% | – | 22% | 9% | 25% | 1% | 5% | 5.5 nM | inhibition (Mus musculus [8]): inactive; inhibition in vivo at 5 mg/kg (Mus musculus [9]): 78%; half-life [10]: 19 min; Emax [11]: 85%; half-life [12]: 98 min; inhibition in vivo at 1 mg/kg (Mus musculus [13]): 60%; EC50 [14]: 200 nM; Cmax [15]: 2530 nM; IC50 [16]: 58 nM; Activity [17]: inactive; inhibition in vivo at 1 mg/kg (Mus musculus [18]): 90%; inhibition in vivo at 5 mg/kg (Mus musculus [19]): 60%; bioavailability [20]: 50%; inhibition [21]: 50%; inhibition in vivo at 1 mg/kg (Mus musculus [22]): 64%; clearance [23]: 72 mL/min/kg |
| O=C(Nc1ccc(Br)cc1F)N1CCNCC1COc1cccnc1 (racemic) | 41% | 18% | 47% | 30% | 7% | 32% | 13% | 7% | 58% | 42 nM | – |
| Fc1cccc2sc(N3CCNCC3COc3cccnc3)nc12 (racemic) | 60% | 19% | 99% | 53% | 28% | 60% | 63% | 20% | 75% | 17 nM | – |
| c1cncc(OC[C@@H]2CCN2)c1 | – | – | – | – | – | – | – | – | – | – | Ki [24]: 0.052 nM |
| COc1ccc(NC(=O)N2CCNC[C@H]2COc2cccnc2)cc1 | – | – | 7% | – | – | – | – | 2% | – | 18000 nM | inhibition (Mus musculus [25]): inactive; inhibition (Mus musculus [26]): inactive |
| Fc1cc(F)c2nc(N3CCNCC3COc3cccnc3)sc2c1 (racemic) | 72% | 36% | 91% | 45% | 26% | 70% | 67% | 12% | 83% | 19 nM | – |
| O=C(c1ccccc1)c1ccc(NC(=O)N2CCNCC2COc2cccnc2)cc1 (racemic) | 7% | 40% | 16% | 18% | 62% | 49% | 16% | 10% | 23% | 41 nM | – |
| Brc1ccc2oc(N3CCNC[C@@H]3COc3cccnc3)nc2c1 | – | – | 100% | 96% | – | – | – | -3% | – | 67 nM | – |
| COc1ccc2nc(N3CCNC[C@@H]3COc3cccnc3)sc2c1 | 50% | 36% | 99% | 83% | 33% | 78% | 63% | 9% | 49% | 46 nM | – |
| COc1ccc(NC(=O)N2CCNCC2COc2cccnc2)cc1Cl (racemic) | 25% | 17% | 40% | 23% | 10% | 47% | 20% | 17% | 66% | 45 nM | – |
